Source: PubChem BioAssay (Johns Hopkins Ion Channel Center)
Most compounds without a hit are left out; they make up all but 3.5% or so of the library.
RGS4 inh: inhibitors of human RGS4 | P49798 | HEK293 M3R/RGS4 inducible, Fluo-4 calcium flux; stronger effect = higher value; triggered by carbachol at its EC20 | B-score at 10 µM | actives 0.45% (n = 310,000) | AID 463165;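 active means B-score, a plate-corrected calcium signal, over three deviations above library mean, with baseline fluorescence within five deviations of library mean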;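 further: RGS4 expression induced by doxycycline in cells with stable M3 receptor; B-score is computed from the integrated fluorescence ratio over baseline after carbachol; higher B-score means a larger calcium signal and so more RGS4 inhibition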
Target sequence (P49798 whole entry, looked up): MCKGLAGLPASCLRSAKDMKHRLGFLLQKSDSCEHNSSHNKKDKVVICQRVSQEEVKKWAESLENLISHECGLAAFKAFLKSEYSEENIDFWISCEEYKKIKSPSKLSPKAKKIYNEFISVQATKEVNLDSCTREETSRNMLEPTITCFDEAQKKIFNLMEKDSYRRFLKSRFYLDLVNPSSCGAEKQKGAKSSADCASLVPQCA
MrgX1 PAM: human MrgX1 positive allosteric modulation, primary screen | MrgX1-HEK293, Fluo-4 calcium flux, FDSS; stronger effect = higher value | B-score at 10 µM | Q96LB2 | actives 0.63% (n = 310,000);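 active means plate-corrected calcium response at least 3 library SD above typical, normal starting fluorescence, not activating the receptor alone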;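 further: compound read alongside a low EC10 to EC30 dose of BAM8-22 agonist; peak minus trough fluorescence over baseline measured at the second addition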
Target sequence (Q96LB2 whole entry, looked up): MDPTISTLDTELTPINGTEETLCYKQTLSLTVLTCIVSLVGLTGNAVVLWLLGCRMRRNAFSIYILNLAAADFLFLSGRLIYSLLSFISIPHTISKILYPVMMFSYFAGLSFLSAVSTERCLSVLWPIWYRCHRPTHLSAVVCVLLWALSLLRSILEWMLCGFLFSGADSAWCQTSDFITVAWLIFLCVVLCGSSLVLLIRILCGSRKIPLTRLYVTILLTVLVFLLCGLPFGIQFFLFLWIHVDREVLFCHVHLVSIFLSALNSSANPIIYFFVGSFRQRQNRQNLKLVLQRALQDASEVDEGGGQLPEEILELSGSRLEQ
MrgX1 ag: human MrgX1 receptor agonism, primary screen | MrgX1-HEK293 cells, Fluo-4 calcium fluorescence, agonist mode; stronger effect = higher value | B-score at 10 µM | Q96LB2 | actives 0.44% (n = 310,000);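 active means calcium response B-score plate-corrected fluorescence ratio at least 3 library SD, with starting fluorescence B-score inside 5 SD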
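Assay system: MrgX1-expressing HEK293 cells / Amount: fifteen thousand cells per well / Doses: test compound in the initial addition of three / Timing: cells plated overnight, dye loaded 0.5 h 37 °C, 0.5 h room temperature / Technique: kinetic calcium dye fluorescence, Fluo-4 NW / Control set: positive and negative controls per plate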
MrgX1 antagonist: antagonists of human MrgX1 receptor. B-score at 10 µM. actives 1.3% (n = 310,000). MRGX1-HEK293 calcium flux, Fluo-4, BAM8-22 antagonism; stronger effect = lower value. AID 588676. Q96LB2;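 active means calcium-response B-score plate-corrected more than 3 library SD below zero, starting fluorescence within 5 deviations, no agonist response on first addition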;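 further: peak minus trough fluorescence over baseline after final BAM8-22 challenge near maximal dose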
RGS4 act: RGS4 potentiation or activation; actives 0.92% (n = 310,000); B-score at 10 µM; AID 463111; HEK293 M3R/inducible RGS4, carbachol calcium flux Fluo4; stronger effect = lower value;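 active means B-score of the integrated calcium signal more than 4 SD below the library mean, with starting fluorescence not abnormally high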;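 further: negative B-score means reduced calcium response which marks RGS4 activation or potentiation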
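System – HEK293 FlpIn-TREx cells, stable M3R, doxycycline-inducible RGS4 · Reagent – ECmax carbachol challenge · Times – compound preincubation 20 min at room temperature before agonist · Technique – Fluo4 fluorescence kinetic imaging of calcium · Measure – B score of integrated Fluo4 ratio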
MrgX1 ant reconf: reconfirmed antagonist of human MrgX1 receptor signaling; shares compounds with MrgX1 antagonist; remaining BAM8-22 calcium response % of control (stronger effect = lower value), % at 10 µM; MrgX1-HEK293, BAM8-22 calcium flux, Fluo-4; stronger effect = lower value; actives 19% (n = 2,300); AID 602420;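 active means remaining agonist calcium response no higher than 100% minus 3 SD of agonist-only control wells, with starting fluorescence near control levels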;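 further: agonist BAM8-22 given at a near maximal EC90 to ECmax level; peak minus minimum fluorescence divided by baseline after agonist addition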
HEK293 Ca flux: counter-screen for MrgX1 antagonists: effect in parental HEK293 cells | shares compounds with MrgX1 antagonist | Fluo-4 calcium fluorescence, FDSS | fluorescence ratio F(max-min)/F0 at 10 µM | actives 2% (n = 4,000) | AID 624111;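 active means duplicate-averaged calcium fluorescence ratio at least three times the standard deviation of buffer wells, a nonspecific response in parental cells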
HEK293 Ca counter: activity in parental HEK293 cells without MrgX1. parental HEK293 calcium flux, Fluo-4 fluorescence ratio; stronger effect = higher value. actives 0.4% (n = 4,000). shares compounds with MrgX1 antagonist. fluorescence ratio F(max-min)/F0 at 10 µM;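 active means calcium fluorescence ratio, averaged over duplicates, at least 3 SD of the buffer-well ratio, meaning a nonspecific response in receptor-free cells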;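 further: untransfected parental HEK293 lacking MrgX1 used as counterscreen for MrgX1 allosteric activators; fluorescence change taken during the second addition on a kinetic imager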
HEK293 Ca cntr2: activity in parental HEK293 cells lacking MrgX1 receptor; shares compounds with MrgX1 antagonist; Fluo-4 calcium fluorescence (FDSS); stronger effect = higher value; fluorescence ratio F(max-min)/F0 at 10 µM; actives 8.7% (n = 4,000);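 active means calcium fluorescence ratio at least three times the spread of buffer wells, meaning a non-specific response in parental cells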
Active calls of the source: *; i = inactive; nt = not tested or not shown.

SMILES	RGS4 inh	MrgX1 PAM	MrgX1 ag	MrgX1 antagonist	RGS4 act	MrgX1 ant reconf	HEK293 Ca flux	HEK293 Ca counter	HEK293 Ca cntr2
COc1cc2nc(N(CCCN(C)C)C(=O)c3ccc(C(=O)c4ccccc4)cc3)sc2cc1OC	i	i	i	i	i	nt	nt	nt	nt
O=C(CN1CCN(C/C=C/c2ccccc2)CC1)NCc1ccccc1	i	i	i	i	i	nt	nt	nt	nt
Cc1noc(C)c1C(=O)Nc1nc2ccc(S(C)(=O)=O)cc2s1	i	i	i	-7.5*	i	i	i	i	i
C=C(C)CCOC(=O)C(CC(=O)O)NCc1ccco1 (stereo not given)	i	i	i	i	i	nt	nt	nt	nt
CSc1cccc(NC(=O)C2CCCN(S(=O)(=O)c3ccc(F)cc3)C2)c1 (stereo not given)	i	i	i	-6.49*	i	67.1%*	i	i	i
COc1ccc(CNC(=O)COC(=O)Cc2ccsc2)cc1	i	i	i	-4.52*	i	i	i	i	i
Cc1coc2cc3oc(=O)c(Cc4ccccc4)c(C)c3cc12	i	i	i	i	i	nt	nt	nt	nt
COc1ccc(C2CC(c3ccc(Br)cc3)=NN2C(=O)c2cccnc2)cc1 (stereo not given)	i	i	i	i	i	nt	nt	nt	nt
COCCCn1c(=O)c2sccc2n2c(CCCC(=O)N(C)Cc3ccco3)nnc12	i	i	i	i	i	nt	nt	nt	nt
Cc1cccc(NC(=O)CC2CCC2)c1	i	i	i	-5.78*	i	i	i	i	i
CC(C)=CCc1c(O)c(CC=C(C)C)c2c(c1O)C(=O)CC(c1ccc(O)cc1)O2 (stereo not given)	i	i	i	i	i	nt	nt	nt	nt
C=C1c2cc(C)ccc2NC(=O)N1c1ccc(C)cc1	i	i	i	i	i	nt	nt	nt	nt
Cc1ccc(CN2CCCNC2=O)cc1	i	i	i	-4.88*	i	i	i	i	i
O=C(Nc1ccc(C(=O)N2CCOCC2)cc1)c1cccs1	i	i	i	-6.99*	i	75.3%*	i	i	i
CCn1cc(C2C(C(=O)Nc3ccc(Br)cn3)=C(C)NC3=C2C(=O)CCC3)c(C)n1 (stereo not given)	i	i	i	i	i	nt	nt	nt	nt
COc1ccc(NC(=O)CCNS(=O)(=O)c2ccccc2F)cc1S(N)(=O)=O	i	i	i	i	i	nt	nt	nt	nt
CCc1cccc2cc3c(N)c(C(=O)Nc4ccc(S(=O)(=O)N5CCCC5)cc4)sc3nc12	i	i	i	-9.7*	i	i	0.408*	i	i
O=C(NCCN1CCOCC1)c1ccccc1N1C(=O)[C@@H]2Cc3c([nH]c4ccccc34)C(c3ccccc3)N2C1=O (stereo not given in full)	i	i	i	-6.79*	i	i	i	i	i
CC(C(=O)C12CC3CC(CC(C3)C1)C2)N1CCOCC1 (stereo not given)	i	i	i	i	i	nt	nt	nt	nt
Oc1c(Br)cc(Br)cc1C=NCc1ccc(F)cc1	i	i	i	-5.18*	i	i	i	i	i
Clc1ccc(/C=C/c2ncc[nH]2)c(Cl)c1	i	i	i	i	i	nt	nt	nt	nt
CN1CCN(C(c2ccc(Br)cc2)c2cc(Cl)c3cccnc3c2O)CC1 (stereo not given)	i	i	i	-5.34*	i	i	i	i	i
CCOc1ccc(NC(=S)NC(=O)C2CCCC2)cc1	i	i	i	-5.38*	i	i	i	i	i
COc1ccc(S(=O)(=O)Nc2noc3ccccc23)cc1	i	i	i	i	i	nt	nt	nt	nt
